p97 inhibitor: inhibitors of human p97 ATPase, primary screen, biochemical | AID 1481, 2009 | hit rate 0.42% among 220,000 | inhibition, % at 8 µM | Transitional endoplasmic reticulum ATPase (Homo sapiens), P55072 | recombinant p97 ATPase, Kinase-Glo ATP luminescence, 3 h; in the data active = inhibition above about 15%;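 also: 0% = DMSO vehicle and 100% = wells lacking enzyme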
Runt-SMMHC FRET: inhibitors of RUNX1 Runt–CBFb-SMMHC binding, primary screen, biochemical, FRET, Cerulean-Runt, Venus-CBFb-SMMHC, uHTS; AID 1434, 2008; Runt-related transcription factor 1 (Homo sapiens) + Core-binding factor subunit beta …; inhibition, % at 20 µM; hit rate 0.74% among 220,000; Cerulean-Runt/Venus-CBFb-SMMHC FRET ratio 530/480, 1 h;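 active = mean inhibition across duplicate retests at 20 µM reaching about 50%, limit read from the data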;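 also: 0% = DMSO wells and 100% = wells with excess untagged CBFb-SMMHC; inhibitors lower the FRET ratio by blocking Runt binding to CBFb-SMMHC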
Hck Nef HTS: inhibitors of Nef-activated human Hck kinase, primary screen, biochemical, Z-Lyte FRET, 384-well, Hck-YEEI; Tyrosine-protein kinase HCK (Homo sapiens), P08631; Recombinant Hck-YEEI plus Nef, Z-Lyte FRET kinase assay; inhibition, % at 20 µM; hit rate 0.68% among 220,000; AID 463187, 2010;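 active = Hck-Nef kinase inhibition above about 50%, limit read from the data; inactive = inhibition below that limit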;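 also: 0% = DMSO with Hck plus Nef and 100% = Hck alone without Nef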
Tb hexokinase: Trypanosoma brucei hexokinase 1 inhibitors, primary screen, biochemical, G6PDH-coupled NADH absorbance, MLSCN library. AID 1430, 2008. recombinant TbHK1, G6PDH-coupled NADH A340. inhibition, % at 10 µM. hit rate 0.11% among 220,000. hexokinase 1 [Trypanosoma brucei];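 active = inhibition of 50% or more in the single-dose primary screen; inactive = inhibition below 50%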
RanGTP-Imp inh: inhibitors of RanGTP-importin-beta interaction, primary screen, biochemical, FRET, CFP-Ran, YFP-importin-beta, homogeneous; Ran GTPase (GTP-bound) - importin-beta complex; cell-free CFP-Ran/YFP-importin-beta FRET ratio; inhibition, % (no concentration beside the values); hit rate 1.1% among 300,000; AID 2216, 2009;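 active = more than half of the replicate wells show a fall in the fluorescence ratio signal beyond about 16%, limit read from the data, passing the limit was not always enough; inconclusive = exactly half of the replicate wells pass the set limit; inactive = fewer than half of replicates pass the limit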;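 also: 0% = DMSO wells and 100% = Ran loaded with GDP instead of GTP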
Runt-CBFb FRET: inhibitors of RUNX1 Runt–CBFb binding, primary screen, biochemical, FRET, Cerulean-Runt, Venus-CBFb, uHTS. Cerulean-Runt/Venus-CBFb FRET ratio 530/480, 1 h. inhibition, % at 20 µM. hit rate 0.46% among 220,000;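 active = inhibition over about 50% at 20 µM in the single-dose screen, limit read from the data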;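 also: 0% = DMSO wells and 100% = excess unlabeled CBFb competitor control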
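System: Cerulean-labeled Runt domain protein | Quantity: 100 nM of each labeled protein | Schedule: 1 h compound exposure, room temperature | Detection: Fluorescence energy transfer, 422 nm excitation, 530/480 nm emission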
Hck-Nef confirm: retest of Hck:Nef kinase inhibitor hits, confirmation, biochemical, Z-Lyte FRET, 384-well, p-Tyr peptide counterscreen; shares compounds with Hck Nef HTS; Recombinant Hck-YEEI:Nef, Z-Lyte FRET kinase assay; calls only at 10 µM; hit rate 28% among 1,300;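 active = average inhibition of at least 50%, with Z-scores no higher than 3 in both the phospho-tyrosine peptide and fluorescence counterscreens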
Numbers without * were called inactive; i = inactive; ? = inconclusive; nt = not tested or not shown; + = active, no number. A selection: hits, their analogues and other compounds. The true share with any hit is near 2.1%.

SMILES	p97 inhibitor	Runt-SMMHC FRET	Hck Nef HTS	Tb hexokinase	RanGTP-Imp inh	Runt-CBFb FRET	Hck-Nef confirm
CC1CCC(NC(=O)CC(NC(N)=O)c2ccccc2Cl)CC1 (configuration not stated)	nt	nt	nt	nt	7	nt	nt
CCOC(=O)c1cc2c(=O)n3cccc(C)c3nc2n(CC2CCCO2)c1=NC(C)=O (configuration not stated)	-2	nt	74*	-11	22*	nt	i
CC(=O)N1CCOc2ccc(S(=O)(=O)NCCc3cccc(C)c3)cc21	nt	nt	nt	nt	1	nt	nt
COc1cc(/C=C/C(=O)OCC(=O)c2c(N)n(C)c(=O)n(C)c2=O)ccc1OCC#N	-3	-2	12	-14	2	1	nt
C=CCn1c(=N)c(C#N)cc2c(=O)n3ccccc3nc21	-2	75*	37	-9	+	-1	nt
CCn1c(/C=C/c2c[nH]c3ccccc23)nc2ccccc2c1=O	-1	0	9	-2	12	-3	nt
CCCCSc1nc2sc3c(c2c(=O)n1-c1ccccc1)CCN(C)C3	nt	nt	nt	nt	-10	nt	nt
C=CCn1c(SCC(=O)Nc2sccc2C#N)nc2sc(C)c(C)c2c1=O	0	4	63*	-23	4	0	+
O=C(Nc1ccc(S(=O)(=O)Nc2nccs2)cc1)c1ccc(N2C(=O)c3ccccc3C2=O)cc1	1	-75	14	20	2	-52	nt
Cc1cc(=O)oc2c(CN3CCCC3)c(O)c(Cl)cc12	nt	nt	nt	nt	6	nt	nt
CC(=O)N(c1ccccc1C)C1CCCC1	-1	1	4	-8	3	-1	nt
O=c1cc(-c2ccc(O)c(O)c2)oc2cc(O)cc(O)c12	nt	-80	91*	-13	-7	10	+
CC1CCC2(CC1)NC(=O)N(CC(=O)Nc1sc3c(c1C(N)=O)CCC3)C2=O (configuration not stated)	9	-5	64*	-5	2	2	+
CCOC(=O)c1c(NC(=O)/C=C/C(=O)O)sc(C)c1-c1ccc(F)cc1	0	1	51*	-34	-3	-1	+
Clc1ccc2[nH]c3c(c2c1)CCc1cn[nH]c1-3	2	-1	60*	-2	-4	4	+
COc1cccc(CNC(=O)C(=O)N2CCC3(CC2)OCCN3S(=O)(=O)c2ccc(C)cc2)c1	nt	nt	nt	nt	0	nt	nt
CCOC(=O)/C(C#N)=C/c1c(N2CCN(c3ccccc3)CC2)nc2c(C)cccn2c1=O	nt	nt	nt	nt	-5	nt	nt
Cc1ccc(NC(=S)NC(=O)/C=C/c2ccco2)c(O)c1	1	-33	85*	-10	2	-4	+
O=C(CCCNC(=O)c1ccc(Cl)cc1)Nc1ccc(Br)cc1	nt	nt	nt	nt	0	nt	nt
COc1ccc(-c2ocnc2C(=O)N2CCN(C(c3ccccc3)c3ccccc3)CC2)cc1	0	-6	24	-5	?	-5	nt
O=C(CCC1N=C2c3ccccc3N=C(SCc3ccc(F)cc3)N2C1=O)NCc1ccco1 (configuration not stated)	6	5	1	-9	?	2	nt
O=C1NC(c2ccccn2)Nc2sc3c(c21)CCC3 (configuration not stated)	-1	-3	2	-2	-2	6	nt
O=C(NCC1OCCCN1S(=O)(=O)c1cc(F)ccc1F)C(=O)NC1CCCC1 (configuration not stated)	nt	nt	nt	nt	-1	nt	nt
Cc1ccsc1C1NC(=O)c2c(sc3c2CCCC3)N1 (configuration not stated)	-5	16	6	-1	5	11	nt
CCN(C(=O)COC(=O)C1CCN(S(=O)(=O)c2ccc3c(c2)OCCO3)CC1)C1CCCCC1	nt	nt	nt	nt	-3	nt	nt
SMILES	p97 inhibitor	Runt-SMMHC FRET	Hck Nef HTS	Tb hexokinase	RanGTP-Imp inh	Runt-CBFb FRET	Hck-Nef confirm
O=C(/C=C/c1ccco1)Nc1ccccc1C(=O)O	0	15	55*	-13	-5	30	i
Cc1ccc(-c2nc3cc(C)ccc3o2)cc1	4	-3	3	8	2	0	nt
O=C1CN(C(=O)COC(=O)/C=C/c2ccco2)c2ccccc2N1	8	2	53*	-13	?	4	i
c1ccc(-c2oc3ncnc(NCCCN4CCOCC4)c3c2-c2ccccc2)cc1	-6	0	61*	-19	6	1	+
CC1CC1c1ccc(/C=C(\C#N)C(=O)Nc2ccc(Cl)cc2Cl)o1 (configuration not stated)	3	-84	3	-12	40*	-25	nt
Cc1ccc2nc3c(cc(C(=O)NC4CCCC4)c(=N)n3C3CCCCC3)c(=O)n2c1	nt	nt	nt	nt	182*	nt	nt
CCC(=O)NCCCNc1nc2c(C)cccc2cc1C#N	4	34	44	0	41*	9	nt
CC(=O)c1cc2cc(O)ccc2o1	1	70*	73*	-22	-3	32	nt
Cc1ccc(C(=O)NC(C)C2CC3CCC2C3)cc1 (configuration not stated)	nt	nt	nt	nt	-2	nt	nt
Cc1ccsc1/C=N\Nc1cn[nH]c(=O)c1Cl	3	-5	74*	-60	-1	1	+
Cc1cc(C)c(CN2CCC(N3CCC(C(=O)NCC4CCCO4)CC3)CC2)cc1C (configuration not stated)	nt	nt	nt	nt	-2	nt	nt
Cc1ccc2occ(/C=N/NC(=O)[C@@H](N)Cc3ccccc3)c(=O)c2c1	1	1	80*	-22	-3	0	+
COc1ccc(C2(C)NC(=O)N(CC(=O)Nc3c(C)n(C)n(-c4ccccc4)c3=O)C2=O)cc1 (configuration not stated)	nt	nt	nt	nt	-2	nt	nt
CCN1CCCc2cc(CN(CCN3CCOCC3)C(=S)Nc3ccccc3C)ccc21	2	-2	57*	2	-2	0	i
C=CCn1c(SCC(=O)Nc2ccc(-c3nc4ccc(C)cc4s3)cc2)nnc1-c1ccccc1	-4	2	78*	-59	4	4	+
COc1ccc(-c2csc(NC(=O)c3ccccc3NS(=O)(=O)c3ccc(F)c(F)c3)n2)cc1	3	-6	80*	-8	2	-4	+
CN(CCc1ccccc1)C1CCCN(S(=O)(=O)N(C)C)C1 (configuration not stated)	nt	nt	nt	nt	5	nt	nt
N#Cc1cccc(NC(=O)COC(=O)c2cccc(N3C(=O)c4ccccc4C3=O)c2)c1	4	3	56*	0	2	-3	i
